# Results as given in ChEMBL document CHEMBL4017500 (J Med Chem, 2017).
# Calls of active or inactive are those of the source. The calls are words filed in the database; no cut-off is given here.
# Tests used:
# [1] = molecular target: Macrophage metalloelastase (Homo sapiens) (UniProt P39900); assay: Inhibition of human MMP12 (Phe99 to Leu271 residues) expressed in Escherichia coli at 10 uM using Mca-Pro-LeuGly-Leu-Dpa-Ala-Arg-NH2.AcOH as substrate preincubated for 30 mins followed by substrate addition measured after 20 mins by fluorescence assay relative to control
# Outline: (§1)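 Human recombinant MMP-2 (1.16 U/well) or MMP-12 (0.007 U/well) in 50 mM HEPES, 10 mM CaCl2, 0.05% Brij-35, pH 7.5. Enzyme and inhibitor pre-incubated 30 min at 37 °C, then OmniMMP fluorogenic substrate (4 μM) added. Fluorescence rise followed 20 min at ex/em 320/400 nm. Activity relative to no-inhibitor wells, with 200 μM NSA as 0%. Run in triplicate.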
# Escherichia coli [2] = assay: Effect on growth of Escherichia coli isolate Ah8.73 at 100 mg/L after 18 to 20 hrs by broth microdilution assay
# Outline: (§2)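 Mueller-Hinton broth microdilution per CLSI, triplicate. blaNDM-1 clinical isolates grown from OD600 0.1 to 0.224 (~1–2 × 10^8 CFU/mL), diluted 3 μL into 4997 μL MH, and 100 μL added to 100 μL of compound (100 mg/L) alone. Incubated 37 °C for 18–20 h, then scored for growth.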
# Escherichia coli [3] = assay: Inhibition of NDM1 in Escherichia coli isolate Ch8.72 assessed as potentiation of imipenem-induced antibacterial activity by measuring imipenem MIC at 100 mg/L after 18 to 20 hrs by broth microdilution assay (reference value: 16 mg/L)
# Escherichia coli [4] = assay: Effect on growth of Escherichia coli isolate Ch8.68 at 100 mg/L after 18 to 20 hrs by broth microdilution assay; outline: as §2
# [5] = tested on: histone deacetylase 1/6 (Homo sapiens); assay: Selectivity ratio of compound effect for inhibition of bacterial MBP-fused NDM1 expressed in Escherichia coli BL21(DE3) to compound effect for inhibition of human histone deacetylases HDAC-1/HDAC-6
# HEK293 [6] = assay: Cytotoxicity against HEK293 cells assessed as change in morphology up to 400 uM after 4 to 24 hrs by microscopic assay; format: cell-based; settings: human
# Outline: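 HEK293 cells treated as in the viability assay (4 or 24 h, DMSO vehicle control). Imaged by epifluorescence microscopy at 20X magnification to assess growth and morphology.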
# Bacteria [7] = assay: Binding affinity to bacterial NDM-1 expressed in Escherichia coli BL21(DE3) assessed as Zn2+ stripping at 24 uM after 30 mins by equilibrium dialysis method relative to control
# Outline: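 NDM-1 (8 μM final) in 50 mM HEPES pH 7.5 mixed with compound at 0–128 μM for 30 min. Then dialyzed 4 h against metal-free 50 mM HEPES pH 7.5. Residual Zn(II) measured by ICP-AES at 213.856 nm.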
# Klebsiella pneumoniae [8] = assay: Effect on growth of Klebsiella pneumoniae isolate Pd1.53 at 100 mg/L after 18 to 20 hrs by broth microdilution assay; outline: as §2
# Escherichia coli [9] = assay: Inhibition of NDM1 in Escherichia coli isolate Ah8.74 assessed as potentiation of imipenem-induced antibacterial activity by measuring imipenem MIC at 100 mg/L after 18 to 20 hrs by broth microdilution assay (reference value: 8 mg/L)
# [10] = molecular target: Metallo-beta-lactamase type 2 (Klebsiella pneumoniae) (UniProt C7C422); assay: Inhibition of NDM1 in Klebsiella pneumoniae isolate Pd1.53 assessed as potentiation of imipenem-induced antibacterial activity by measuring imipenem MIC at 100 mg/L after 18 to 20 hrs by broth microdilution assay (reference value: 8 mg/L)
# Klebsiella pneumoniae [11] = assay: Effect on growth of Klebsiella pneumoniae isolate Pd1.48 at 100 mg/L after 18 to 20 hrs by broth microdilution assay; outline: as §2
# [12] = Inhibition of bacterial MBP-fused NDM1 expressed in Escherichia coli BL21(DE3) ausing fluorocillin as substrate preincubated for 20 mins followed by substrate addition measured at 1 sec time interval for 25 mins by fluorescence assay; design: species or system Bacteria
# Outline: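 NDM-1 pre-incubated 20 min with inhibitor (final 100 μM to 1 nM) in 50 mM HEPES pH 7.0 with 2 mM CHAPS. Reaction started with fluorocillin (final 87 nM, below KM), NDM-1 final 25 pM. Fluorescence read at λex/em 495/525 nm, 10 reads over ~25 min.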
# Bacteria [13] = assay: Binding affinity to bacterial CoCoNDM-1 expressed in Escherichia coli BL21(DE3) assessed as metal stripping at 2 equiv by 1H NMR spectroscopic method
# Outline: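 Apo-NDM-1 concentrated to ~1 mM and loaded with 2 equiv CoCl2. Samples in 50 mM HEPES, 150 mM NaCl, 10% D2O, pH 6.8. Compounds from 50–100 mM DMSO stocks titrated in ~5 μL aliquots. 1H spectra recorded at 292 K, 300.16 MHz.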
# Klebsiella pneumoniae [14] = assay: Effect on growth of Klebsiella pneumoniae isolate Pd1.49 at 100 mg/L after 18 to 20 hrs by broth microdilution assay; outline: as §2
# Bacteria [15] = assay: Binding affinity to bacterial CoCoNDM-1 expressed in Escherichia coli BL21(DE3) assessed as CoCoNDM-1-compound ternary complex formation at 1 equiv by 1H […] spectroscopic method
# [16] = molecular target: 72 kDa type IV collagenase (Homo sapiens) (UniProt P08253); assay: Inhibition of human MMP2 (Tyr110 to Asp452 residues) expressed in yeast at 10 uM using Mca-Pro-LeuGly-Leu-Dpa-Ala-Arg-NH2.AcOH as substrate preincubated for 30 mins followed by substrate addition measured after 20 mins by fluorescence assay relative to control; outline: as §1
# [17] = molecular target: Metallo-beta-lactamase type 2 (Klebsiella pneumoniae) (UniProt C7C422); assay: Inhibition of NDM1 in Klebsiella pneumoniae isolate Pd1.50 assessed as potentiation of imipenem-induced antibacterial activity by measuring imipenem MIC at 100 mg/L after 18 to 20 hrs by broth microdilution assay (reference value: 8 mg/L)
# [18] = molecular target: 72 kDa type IV collagenase (Homo sapiens) (UniProt P08253); assay: Inhibition of human MMP2 (Tyr110 to Asp452 residues) expressed in yeast at 50 to 100 uM using Mca-Pro-LeuGly-Leu-Dpa-Ala-Arg-NH2.AcOH as substrate preincubated for 30 mins followed by substrate addition measured after 20 mins by fluorescence assay relative to control; outline: as §1
# HEK293 [19] = assay: Cytotoxicity against HEK293 cells assessed as reduction in cell viability up to 400 uM after 4 to 24 hrs by Cell-titer blue reagent based spectrophotometric assay; settings: human
# Outline: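 HEK293 cells seeded at 10,000/well 12 h before treatment. Exposed to compound or DMSO vehicle for 4 or 24 h in DMEM with 10% serum and penicillin-streptomycin, n=6 per treatment per time point. Cell-Titer Blue added for 1 h, fluorescence read at 536ex/595em. Viability relative to vehicle (=1.0); ANOVA with Tukey post-hoc.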
# [20] = Selectivity ratio of compound effect for inhibition of bacterial MBP-fused NDM1 expressed in Escherichia coli BL21(DE3) to compound effect for inhibition of human MMP2 (Tyr110 to Asp452 residues) expressed in yeast
# Chain of 72 kDa type IV collagenase (Homo sapiens) (P08253 110-660 limits assumed): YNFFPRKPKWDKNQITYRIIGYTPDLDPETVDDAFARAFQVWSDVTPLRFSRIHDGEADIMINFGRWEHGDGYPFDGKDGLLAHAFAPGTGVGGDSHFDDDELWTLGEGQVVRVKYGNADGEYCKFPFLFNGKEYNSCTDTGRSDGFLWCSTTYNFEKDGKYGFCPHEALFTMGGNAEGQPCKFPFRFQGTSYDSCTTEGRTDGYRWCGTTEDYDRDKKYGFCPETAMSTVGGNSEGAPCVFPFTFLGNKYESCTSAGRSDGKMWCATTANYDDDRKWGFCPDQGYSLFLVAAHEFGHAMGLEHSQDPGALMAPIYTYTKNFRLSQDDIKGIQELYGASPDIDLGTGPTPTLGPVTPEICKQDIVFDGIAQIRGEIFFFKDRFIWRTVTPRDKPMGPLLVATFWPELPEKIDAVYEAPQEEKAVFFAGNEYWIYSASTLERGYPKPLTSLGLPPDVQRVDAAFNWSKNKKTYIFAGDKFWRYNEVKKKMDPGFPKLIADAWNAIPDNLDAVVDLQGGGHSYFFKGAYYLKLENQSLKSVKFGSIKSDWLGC
# Chain of Metallo-beta-lactamase type 2 (Klebsiella pneumoniae) (C7C422 whole entry): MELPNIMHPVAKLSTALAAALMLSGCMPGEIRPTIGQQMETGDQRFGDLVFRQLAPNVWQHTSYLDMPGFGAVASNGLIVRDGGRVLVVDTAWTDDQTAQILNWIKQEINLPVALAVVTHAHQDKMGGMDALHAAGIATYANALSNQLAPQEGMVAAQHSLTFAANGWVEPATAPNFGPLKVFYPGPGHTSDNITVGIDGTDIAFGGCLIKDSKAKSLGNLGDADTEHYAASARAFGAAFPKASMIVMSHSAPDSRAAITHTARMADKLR
# Chain of Macrophage metalloelastase (Homo sapiens) (P39900 106-470 limits assumed): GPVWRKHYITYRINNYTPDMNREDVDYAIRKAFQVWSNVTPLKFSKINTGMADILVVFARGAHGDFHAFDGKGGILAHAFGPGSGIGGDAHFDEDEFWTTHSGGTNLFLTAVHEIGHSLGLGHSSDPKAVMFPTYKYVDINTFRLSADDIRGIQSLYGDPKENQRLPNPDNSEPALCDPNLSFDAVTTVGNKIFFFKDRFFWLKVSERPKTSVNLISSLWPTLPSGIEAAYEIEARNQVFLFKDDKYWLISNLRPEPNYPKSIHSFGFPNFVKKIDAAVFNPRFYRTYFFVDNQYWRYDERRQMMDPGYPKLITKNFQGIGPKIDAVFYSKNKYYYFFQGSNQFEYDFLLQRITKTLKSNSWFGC
smiles,measurement,setting,value
Nc1cccc(-c2cc(C(=O)O)nc(C(=O)O)c2)c1,inhibition,[1],48%
same,Activity,Escherichia coli [2],Non-Toxic
same,MIC,Escherichia coli [3],0.5 µg/mL
same,Activity,Escherichia coli [4],Non-Toxic
same,Selectivity ratio,[5],500 to 1000
same,Activity,HEK293 [6],Non-Toxic
same,Activity,Bacteria [7],10 to 20%
same,Activity,Klebsiella pneumoniae [8],Non-Toxic
same,MIC,Escherichia coli [9],0.5 µg/mL
same,MIC,[10],0.5 µg/mL
same,Activity,Klebsiella pneumoniae [11],Non-Toxic
same,IC50,[12],80 nM
same,Activity,Bacteria [13],Active
same,Activity,Klebsiella pneumoniae [14],Non-Toxic
same,Activity,Bacteria [15],Active
same,inhibition,[16],< 6%
same,MIC,[17],0.5 µg/mL
same,inhibition,[18],< 50%
same,Activity,HEK293 [19],Non-Toxic
same,Selectivity ratio,[20],100 to 1000
